Shown is part of a subset that was picked to be rich in hits.
Insulin prom act – activators of insulin promoter-driven GFP, primary screen, imaging, TRM-6 cells, eGFP reporter, cell count | plate-scaled: unstimulated 0, stimulated control 100 | activation, % at 2 µM | AID 1296, 2008 | actives 0.81% (n = 130,000);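 active = activation at 2 µM above a set limit, confirmed on inspection of the cell images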;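 also: share of cells whose green reporter signal exceeds an intensity cutoff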
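Test system: human fetal islet-derived TRM-6 cells with tamoxifen-inducible insulin promoter–eGFP reporter. Compound dosing: 2 µM final, single concentration. Incubation: tamoxifen pre-incubation 15 h overnight, then compound exposure 48 h at 37 °C. Signal: fixed-cell fluorescence microscopy, eGFP plus Hoechst.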
Of the large screens only hits and unclear results are named; the others gave an inactive call.

COC(=O)CCSCC(=O)N1N=C(c2ccc(Br)cc2)CC1c1cccc(OC)c1OC (configuration not stated)	Insulin prom act 386.7
COc1ccc(N=C2S/C(=C\c3cccs3)C(=O)N2CC(C)C)cc1	none
N#Cc1c2c(c(-c3ccccc3Cl)[nH]c1=S)CCCC2	none
CCOC(=O)C(C)Sc1ncnc2c1nnn2-c1ccc(F)cc1 (configuration not stated)	none
Cc1cc(/C=N/n2cnnc2)c(C)n1-c1cc(Cl)ccc1Cl	none
O=C(NCc1cccs1)c1ccc(S(=O)(=O)N2CCOCC2)cc1	none
CCCS(=O)(=O)c1c(S(=O)(=O)CCC)c2c(C)cccn2c1C(N)=O	none
COc1cc2c(cc1NC(=O)COc1ccc3ccccc3c1)oc1ccccc12	none
CS(=O)(=O)N1CCN(C(=O)c2cc(-c3ccccc3)nc3ccccc23)CC1	none
O=C(O)c1cccc(NC(=O)C2C3C=CC(C3)C2C(=O)O)c1 (configuration not stated)	none
O=C(COC(=O)CNS(=O)(=O)c1cccc(Br)c1)NC(=O)Nc1ccc2c(c1)OCCO2	Insulin prom act 400.0
O=C(c1ccco1)N1CCCN(C(=O)c2ccco2)CC1	none
CCOC(=O)N1CCC(NC(=O)Cc2ccc(-n3c(=O)[nH]c4ccccc4c3=O)cc2)CC1	Insulin prom act 500
COC(=O)C1=C(C)N(CCc2c[nH]c3ccccc23)C(=O)/C1=C\N(C)C	Insulin prom act 408.6
c1ccc(C2=Nc3cccnc3C(c3ccccc3)=NN2)cc1	none
Cc1cccc(-c2cc(C(=O)Nc3ccc4c(c3)OCCO4)c3ccccc3n2)c1	none
CCC(NC(=O)c1ccc([N+](=O)[O-])cc1[N+](=O)[O-])c1ccccc1 (configuration not stated)	Insulin prom act 80
COc1ccc(NC(=O)COC(=O)c2ccco2)c([N+](=O)[O-])c1	none
CS(=O)(=O)NCCn1ccc2ccccc21	none
Cc1nn(C)cc1C(C(=O)NC1CCCCC1)N(C(=O)c1cnccn1)c1ccc(Oc2ccccc2)cc1 (configuration not stated)	none
CCc1cc2cc(C)cc(C)c2nc1SCC(=O)Nc1cc(C)on1	none
Cn1c(=O)c(NC2CCCCC2)c2c3c(cccc31)C(=O)c1ccccc1-2	Insulin prom act 566.7
Cc1cc(NC(=O)CSc2nc(-c3ccccc3)cs2)no1	none
CO/N=C/C(C#N)=C/c1cc(C(=O)c2ccccc2)cn1C	none
Cc1ccc(NC(=O)Cn2nc(-c3ccccc3Cl)ccc2=O)c(Br)c1	none
Cc1ccc(C(=O)NNC(=O)CSc2nnc(-c3ccncc3)n2-c2ccc(C)cc2)cc1	none
N#Cc1c2c(c(=S)n(-c3ccccc3)c1N)CCCC2	Insulin prom act 273.3
COc1cc(OC)cc(C(=O)N2CCC(N3CCCCCC3)CC2)c1	none
CCCn1c(SCC(=O)Nc2ccc(C(=O)Nc3ccccc3OC)cc2)n[nH]c1=O	none
CCOc1ccc(-c2c(C)n([O-])c3c([n+]2=O)CCCCC3)cc1	none
CC1(C)C2CCC1(C)C(NC(=O)/C=C/c1ccccc1)C2 (configuration not stated)	none
COc1ccc(NS(=O)(=O)c2ccc(SC)cc2)cc1	none
Cc1cc(NC(=O)CCC(=O)N(Cc2cccs2)C(C(=O)NC2CCCC2)c2cccnc2)no1 (configuration not stated)	none
COc1ccccc1N(CC(=O)Nc1ccccc1C)S(C)(=O)=O	none
COc1ccc(-c2csc(-c3cc4ccccc4oc3=N)n2)cc1	none
Cc1ccc(S(=O)(=O)NCC2NCCc3ccccc32)cc1 (configuration not stated)	none
CCOC(=O)N1CCC(NC(=O)c2cn(-c3ccc(OC)cc3)c(=O)c3ccccc23)CC1	none
Cc1ccc(-c2cccc(NC(=O)C3C(C(=O)O)[C@@H]4C=C[C@H]3C4)c2)o1 (some centres not stated)	Insulin prom act 154
Cn1c(=N)n(CC(=O)O)c2ccccc21	none
O=[N+]([O-])c1ccc(COc2ccc(CNc3ccccc3)cc2)cc1	none
CCn1c(SC(C)C(=O)NC2CCCc3ccccc32)nnc1-c1cccs1 (configuration not stated)	none
O=C(CCCn1c(=O)[nH]c2cc(Cl)ccc2c1=O)NCCCN1CCN(c2ccc(F)cc2)CC1	Insulin prom act 266.7
COc1ccc(NS(=O)(=O)c2ccc(N/N=C(\C)c3ccncc3)c([N+](=O)[O-])c2)cc1	none
Fc1ccc(C(c2nnnn2Cc2ccco2)N2CCN(C3CCCCC3)CC2)cc1 (configuration not stated)	Insulin prom act 89.2
CCN1CCc2c(sc(NC(=O)Nc3ccc(Cl)c(Cl)c3)c2C(N)=O)C1	Insulin prom act 207.7
N=c1n(Cc2ccccc2)c2ccccc2n1CC(O)c1ccco1 (configuration not stated)	none
CC(C)(C)C1CCC(C(=O)OCC(=O)N2CCOCC2)CC1 (configuration not stated)	none
Cc1ccc(-c2n[nH]c(=S)n2/N=C/c2c(C)nn(-c3ccccc3)c2C)cc1	none
C/C(=N\NC(=O)c1c(C)nc2ccccn12)c1ccco1	none
CCCCCCC(=O)N/N=C/Cc1ccccc1	none
CCC(C)(C)NC(=O)CN(Cc1cccs1)C(=O)CCC(=O)Nc1nccs1	none
ClCC1NCC(c2ccccc2Cl)c2c1[nH]c1ccccc21 (configuration not stated)	Insulin prom act 585.7
CCCCN(CC(=O)NCc1ccc(Cl)cc1)S(=O)(=O)c1ccc2c(c1)OCCO2	none
Cc1ccc(S(=O)(=O)NC(N)=NCCc2ccc(Cl)cc2)cc1C	none
COC(=O)C1=NN(c2ccc(Cl)cc2)C2C(=O)N(c3ccccc3OC)C(=O)C12 (configuration not stated)	none
Cc1ccccc1Oc1cc(-n2ncc(Cl)c(Cl)c2=O)ncn1	Insulin prom act 270.4
Cc1cccc(-c2csc(N)c2C(=O)OC(C)C)c1	none
COc1ccc(Nc2nc(NC(C)(C)C)nc(N3CCOCC3)n2)c(OC)c1	none
Cc1nonc1NC(=O)CSc1nc2c(C)cccc2cc1C#N	Insulin prom act 809.1
CCc1nc2ccccc2c2nc3ccccc3n12	none
CNC(=O)c1sc(-c2ccccn2)nc1C	none
Clc1ccc(Cc2ccc(SCc3ccccc3)nn2)c(Cl)c1	none
CC(C)CNC(=O)CN(C)S(=O)(=O)c1ccc(F)cc1	none
Cc1cccc(-c2n[nH]c(=S)n2/N=C/c2ccc(C)s2)c1	none
CN(C)C(=O)c1ccc(COc2ccccc2Br)o1	Insulin prom act 421
CCCn1c(SCC(=O)Nc2ccc(Cl)cc2)n[nH]c1=O	none
CCOc1ccc(OCCN2C(=O)NC(Cc3c[nH]c4ccccc34)C2=O)cc1 (configuration not stated)	Insulin prom act 533.3
S=C(Nc1ccc(Cl)c(Cl)c1)NC1CCCCC1	none
O=C(CCSCCC(=O)NCCN1CCOCC1)NCCN1CCOCC1	none
c1ccc(-c2ccc(-c3cnc4n3CCCCC4)cc2)cc1	none
Cc1[nH]c2ccc(-c3n[nH]c(=S)n3-c3ccccc3)cc2c1C	none
CCCCNC(=S)NNC(=O)c1ccc(Br)o1	none
CCOC(=O)c1c(NC(C)=O)sc2c1CCC(C=NCCCN(CC)CC)=C2Sc1ccccc1	none
COc1ccc(N/C=C\C(=O)c2ccc3c(c2)OCO3)cc1	none
Cc1ccc(C(C(=O)NCc2ccco2)N(CCc2ccccc2)C(=O)Cn2nnc3ccccc32)o1 (configuration not stated)	none
O=C1NCCN(Cc2cccc(Oc3ccccc3)c2)C1CC(=O)N1CCCO1 (configuration not stated)	none
Cc1occc1C(=O)N/N=C/c1cnn(C)c1C	none
CC(=O)c1ccc(NS(=O)(=O)c2ccc(N)cc2)cc1	none
